Values after ≈ are worked out from the molar mass of the structure shown.
What was measured:
Staphylococcus aureus = assay: Antimicrobial activity against methicillin-resistant Staphylococcus aureus after 18 to 24 hrs in aerobic condition by two-fold serial dilutions method; assay type: functional
Method in brief: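 Strains grown on LB at 37 °C aerobically, then in Mueller-Hinton broth overnight at 200 rpm and brought to log phase (OD600 ~0.6). About 10^5 bacteria/mL exposed to two-fold serial dilutions 0–500 µM, DMSO 0.2% final as control. Aerobic incubation at 37 °C for 18–24 h; OD600 read; MIC = lowest concentration inhibiting visible growth. n = 3.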

Pseudomonas aeruginosa = assay: Antimicrobial activity against Pseudomonas aeruginosa after 18 to 24 hrs in aerobic condition by two-fold serial dilutions method; assay type: functional
Method in brief: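 Colonies grown overnight (~16 h) in Mueller-Hinton broth at 37 °C, 200 rpm, diluted 1/100 and grown to log phase (OD600 ~0.6), then diluted to ~10^5 bacteria/mL. Exposed to 0 to 500 µM in 1:2 series (0.2% DMSO final control), aerobic, 37 °C, 18–24 h. OD600 read; MIC = lowest concentration without visible growth; n = 3.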

BEAS-2B = assay: Cytotoxicity against human BEAS2B cells assessed as reduction in cell viability after 48 hrs by Resazurin dye-based assay; details: for IC50: Homo sapiens, BEAS-2B; for Activity: human, beas-2b
Method in brief: (§1)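 Normal human lung epithelial (BEAS-2B) and lung fibroblast (IMR-90) cells were grown in DMEM with 10% FCS. Cells were seeded at ~10^4/well, grown to confluence (48–72 h), then exposed to increasing concentrations for 48 h at 37 °C, 5% CO2, with 0.2% DMSO as control. Resazurin was added for 4 h and fluorescence read at 530/590 nm. Viability was normalized to DMSO wells and IC50 calculated.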

IMR-90 = assay: Cytotoxicity against human IMR90 cells assessed as reduction in cell viability after 48 hrs by Resazurin dye-based assay; details: for IC50: Homo sapiens, IMR-90, 48 h; for Activity: human, imr-90, 48 h; method in brief: as §1

| SMILES | MIC (Staphylococcus aureus) [µM] | MIC (Pseudomonas aeruginosa) [µM] | IC50 (BEAS-2B) [µM] | Activity (BEAS-2B) | IC50 (IMR-90) [µM] | Activity (IMR-90) |
| --- | --- | --- | --- | --- | --- | --- |
| Cc1ccc(/C=C2\Oc3cccc(O)c3C2=O)c(C)c1 | > 500 | > 500 | – | – | – | – |
| O=C1/C(=C/c2ccc(O)cc2)Oc2ccccc21 | > 500 | > 500 | – | – | – | – |
| O=C1/C(=C/c2ccc(O)cc2)Oc2cc(O)cc(O)c21 | 62.5 to 125 (≈ 16.9 to 33.8 µg/mL) | > 500 | – | – | – | – |
| O=C(O)c1ccc(/C=C2\Oc3c(O)cccc3C2=O)cc1 | > 500 | > 500 | – | – | – | – |
| CCCCc1ccc(/C=C2\Oc3cc(OC)cc(OC)c3C2=O)cc1 | > 500 | > 500 | – | – | – | – |
| O=C1/C(=C/c2ccc(C3CCCCC3)cc2)Oc2cc(O)cc(O)c21 | 7.8 (≈ 2.62 µg/mL) | > 500 | 33 | Dose-dependent effect | 31 | Dose-dependent effect |
| COc1cc(OC)c2c(c1)O/C(=C\c1ccccc1O)C2=O | > 500 | > 500 | – | – | – | – |
| CN1CCN(c2ccc(/C=C3\Oc4cccc(O)c4C3=O)cc2)CC1 | > 500 | > 500 | – | – | – | – |
| O=C1/C(=C/c2ccccc2)Oc2cccc(O)c21 | > 500 | > 500 | – | – | – | – |
| COc1ccc(/C=C2\Oc3cc(OC)cc(OC)c3C2=O)c(OC)c1 | > 500 | > 500 | – | – | – | – |
| O=C1/C(=C/c2cccc(O)c2)Oc2cc(O)cc(O)c21 | 125 to 250 (≈ 33.8 to 67.6 µg/mL) | > 500 | – | – | – | – |
| CN1CCN(c2ccc(/C=C3\Oc4cc(O)ccc4C3=O)cc2)CC1 | > 500 | > 500 | – | – | – | – |
| O=C1/C(=C/c2cccc(O)c2O)Oc2c(O)cccc21 | 250 (≈ 67.6 µg/mL) | > 500 | – | – | – | – |
| O=C1/C(=C/c2ccccc2)Oc2c(O)cccc21 | > 500 | > 500 | – | – | – | – |
| O=C1/C(=C/c2ccc(O)cc2)Oc2cc(O)ccc21 | > 500 | > 500 | – | – | – | – |
| O=C1/C(=C/c2ccc(O)c(O)c2)Oc2cccc(O)c21 | 125 to 250 (≈ 33.8 to 67.6 µg/mL) | > 500 | – | – | – | – |

| SMILES | MIC (Staphylococcus aureus) [µM] | MIC (Pseudomonas aeruginosa) [µM] | IC50 (BEAS-2B) [µM] | Activity (BEAS-2B) | IC50 (IMR-90) [µM] | Activity (IMR-90) |
| --- | --- | --- | --- | --- | --- | --- |
| CC(C)c1ccc(/C=C2\Oc3cccc(O)c3C2=O)cc1 | > 500 | > 500 | – | – | – | – |
| O=C1/C(=C/c2cccc(O)c2)Oc2cc(O)ccc21 | > 500 | > 500 | – | – | – | – |
| CCCCc1ccc(/C=C2\Oc3cc(O)cc(O)c3C2=O)cc1 | 15.6 to 31.2 (≈ 4.84 to 9.7 µg/mL) | > 500 | 90 | Dose-dependent effect | 80 | Dose-dependent effect |
| CC(C)(C)c1ccc(/C=C2\Oc3cccc(O)c3C2=O)cc1 | > 500 | > 500 | – | – | – | – |
| COc1cccc(OC)c1/C=C1\Oc2cccc(O)c2C1=O | 250 (≈ 74.6 µg/mL) | > 500 | – | – | – | – |
| O=C1/C(=C/c2ccccc2O)Oc2cc(O)ccc21 | > 500 | > 500 | – | – | – | – |
| COc1cc(OC)c2c(c1)O/C(=C\c1ccc(C)cc1C)C2=O | > 500 | > 500 | – | – | – | – |
| O=C1/C(=C/c2ccc(O)cc2)Oc2cccc(O)c21 | 125 to 250 (≈ 31.8 to 63.6 µg/mL) | > 500 | – | – | – | – |
| O=C1/C(=C/c2cc(O)c(O)c(O)c2)Oc2c(O)cccc21 | 125 to 250 (≈ 35.8 to 71.6 µg/mL) | > 500 | – | – | – | – |
| O=C1/C(=C/c2ccc(O)c(O)c2)Oc2c(O)cccc21 | 125 to 250 (≈ 33.8 to 67.6 µg/mL) | > 500 | – | – | – | – |
| COc1cc(OC)c(/C=C2\Oc3cccc(O)c3C2=O)c(OC)c1 | 250 (≈ 82.1 µg/mL) | > 500 | – | – | – | – |
| CCc1ccc(/C=C2\Oc3cccc(O)c3C2=O)cc1 | 62.5 to 125 (≈ 16.6 to 33.3 µg/mL) | > 500 | – | – | – | – |
| CCCCc1ccc(/C=C2\Oc3cccc(O)c3C2=O)cc1 | > 500 | > 500 | – | – | – | – |
| COc1ccc2c(c1)O/C(=C\c1ccc(OC)c(OC)c1)C2=O | > 500 | > 500 | – | – | – | – |
| O=C1/C(=C/c2ccccc2)Oc2ccccc21 [(Z)-AURONE] | > 500 | > 500 | – | – | – | – |

From ChEMBL document CHEMBL4400513, “Aurone derivatives as promising antibacterial agents against resistant Gram-positive pathogens” (Eur J Med Chem, 2019)
